Experimental data as given in ChEMBL document CHEMBL5329176, “Design, synthesis, and biological evaluation of novel pyrimidin-2-amine derivatives as potent PLK4 inhibitors” (RSC Med Chem, 2023).
Values belong to the compound of their own block, whether it stands above or below them.

Legend:
[1] = molecular target: T1, Serine/threonine-protein kinase PLK4 (Homo sapiens, UniProt O00444); experiment: Inhibition of human recombinant PLK4 incubated for 1 hrs by LanthaScreen Eu kinase FRET assay
T1 sequence (O00444 whole entry): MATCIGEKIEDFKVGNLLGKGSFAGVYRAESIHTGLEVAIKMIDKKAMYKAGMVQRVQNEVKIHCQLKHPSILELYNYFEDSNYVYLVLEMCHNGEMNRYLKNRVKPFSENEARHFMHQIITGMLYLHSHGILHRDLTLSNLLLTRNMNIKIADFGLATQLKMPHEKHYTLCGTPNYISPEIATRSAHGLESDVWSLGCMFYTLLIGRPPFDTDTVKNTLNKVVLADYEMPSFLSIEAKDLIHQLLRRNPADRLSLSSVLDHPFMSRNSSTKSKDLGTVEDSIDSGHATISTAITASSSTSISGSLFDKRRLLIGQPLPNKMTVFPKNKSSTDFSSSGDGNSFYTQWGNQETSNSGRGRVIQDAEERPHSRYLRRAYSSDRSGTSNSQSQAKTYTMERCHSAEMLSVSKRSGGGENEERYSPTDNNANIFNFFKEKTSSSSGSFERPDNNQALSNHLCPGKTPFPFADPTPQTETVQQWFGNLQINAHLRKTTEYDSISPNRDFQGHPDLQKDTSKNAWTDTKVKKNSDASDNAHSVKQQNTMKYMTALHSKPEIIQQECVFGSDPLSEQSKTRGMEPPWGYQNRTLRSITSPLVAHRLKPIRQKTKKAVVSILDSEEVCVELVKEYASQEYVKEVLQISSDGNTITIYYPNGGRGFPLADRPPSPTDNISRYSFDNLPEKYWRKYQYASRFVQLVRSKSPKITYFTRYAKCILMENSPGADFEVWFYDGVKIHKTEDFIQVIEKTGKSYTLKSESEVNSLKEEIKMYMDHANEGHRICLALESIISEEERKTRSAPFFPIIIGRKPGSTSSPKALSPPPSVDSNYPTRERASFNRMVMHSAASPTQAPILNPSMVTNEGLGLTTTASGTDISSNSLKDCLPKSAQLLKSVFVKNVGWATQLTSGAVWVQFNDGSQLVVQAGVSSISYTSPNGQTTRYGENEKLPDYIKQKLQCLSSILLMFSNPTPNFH

[2] = Metabolic stability in human liver microsomes assessed as half life in presence of NADPH as co-foctor incubated for 60 mins by LC-MS/MS analysis; assay type: ADME, Microsome
[3] = Metabolic stability in human liver microsomes assessed as intrinsic clearance in presence of NADPH as co-foctor incubated for 60 mins by LC-MS/MS analysis; assay type: ADME, Microsome; conditions: read-out: CLH
[4] = Metabolic stability in human liver microsomes assessed as parent compound remaining in presence of NADPH as co-foctor and measured after 60 mins by LC-MS/MS analysis; assay type: ADME, Microsome; conditions: read-out: Stability
[5] = Metabolic stability in human liver microsomes assessed as parent compound remaining in absence of NADPH as co-foctor and measured after 60 mins by LC-MS/MS analysis; assay type: ADME, Microsome; conditions: read-out: Stability
MCF7 = experiment: Antiproliferative activity against human MCF7 cells assessed as cell growth inhibition incubated for 5 days by MTT assay; assay type: functional, cell-based; conditions: MCF7, 120 h
BT-474 = experiment: Antiproliferative activity against human BT-474 cells assessed as cell growth inhibition incubated for 5 days by MTT assay; assay type: functional, cell-based; conditions: BT-474, 120 h
MDA-MB-231 = experiment: Antiproliferative activity against human MDA-MB-231 cells assessed as cell growth inhibition incubated for 5 days by MTT assay; assay type: functional, cell-based; conditions: MDA-MB-231, 120 h
[6] = Metabolic stability in human plasma assessed as parent compound remaining and measured after 0 mins by LC-MS/MS analysis; assay type: ADME, cell-free; conditions: read-out: Stability
In short: (§1)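 Pooled frozen plasma was thawed at 37 °C and centrifuged to remove clots. Compound was spiked to a final 2 μM (duplicate) and incubated at 37 °C. At 0, 10, 30, 60 and 120 min, protein was precipitated with acetonitrile stop solution containing tolbutamide and labetalol internal standards. Samples were centrifuged at 4000 rpm and 4 °C, and the supernatant was analysed by LC–MS/MS.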

[7] = Metabolic stability in human plasma assessed as parent compound remaining and measured after 10 mins by LC-MS/MS analysis; assay type: ADME, cell-free; conditions: read-out: Stability; in short: as §1
[8] = Metabolic stability in human plasma assessed as parent compound remaining and measured after 30 mins by LC-MS/MS analysis; assay type: ADME, cell-free; conditions: read-out: Stability; in short: as §1
[9] = Metabolic stability in human plasma assessed as parent compound remaining and measured after 60 mins by LC-MS/MS analysis; assay type: ADME, cell-free; conditions: read-out: Stability; in short: as §1
[10] = Metabolic stability in human plasma assessed as parent compound remaining and measured after 120 mins by LC-MS/MS analysis; assay type: ADME, cell-free; conditions: read-out: Stability; in short: as §1
[11] = Metabolic stability in human plasma assessed as half life and measured upto 120 mins by LC-MS/MS analysis; assay type: ADME, cell-free; in short: as §1
CYP1A2 = molecular target: T2, CYP1A2 (Homo sapiens, UniProt P05177); experiment: Inhibition of CYP1A2 in human liver microsomes at 10 uM preincubated for 10 mins followed by NADPH cofactor addition and measured after 10 mins by LC-MS/MS analysis; assay type: ADME, Microsome; conditions: time 20 min
T2 sequence (P05177 whole entry): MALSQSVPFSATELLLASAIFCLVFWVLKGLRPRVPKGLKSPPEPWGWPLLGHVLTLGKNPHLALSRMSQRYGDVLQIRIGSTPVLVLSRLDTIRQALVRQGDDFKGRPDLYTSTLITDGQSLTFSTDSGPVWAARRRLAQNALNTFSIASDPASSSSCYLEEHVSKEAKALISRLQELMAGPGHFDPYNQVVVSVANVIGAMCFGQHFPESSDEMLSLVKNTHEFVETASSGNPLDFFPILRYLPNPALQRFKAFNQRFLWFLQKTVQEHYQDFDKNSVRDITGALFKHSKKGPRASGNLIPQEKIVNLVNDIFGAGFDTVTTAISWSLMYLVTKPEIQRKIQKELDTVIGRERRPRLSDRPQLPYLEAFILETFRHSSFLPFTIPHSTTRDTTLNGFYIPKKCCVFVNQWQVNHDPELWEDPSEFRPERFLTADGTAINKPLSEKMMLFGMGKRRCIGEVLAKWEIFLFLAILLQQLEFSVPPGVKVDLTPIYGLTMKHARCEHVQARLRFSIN
In short: (§2)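 Human liver microsome (HLM) incubation with isoform-specific substrate solutions. Test compound was added from a 100× working solution. Mixture was pre-warmed about 10 min at 37 °C, then NADPH cofactor was added and incubated 10 min at 37 °C. The reaction was stopped with cold stop solution, centrifuged at 4000 rpm for 20 min, and the supernatant was diluted and analysed by LC–MS/MS.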

CYP2C9 = CYP2C9 (Homo sapiens, UniProt P11712); experiment: Inhibition of CYP2C9 in human liver microsomes at 10 uM preincubated for 10 mins followed by NADPH cofactor addition and measured after 10 mins by LC-MS/MS analysis; assay type: ADME, Microsome; conditions: time 20 min
CYP2C9, sequence (P11712 whole entry): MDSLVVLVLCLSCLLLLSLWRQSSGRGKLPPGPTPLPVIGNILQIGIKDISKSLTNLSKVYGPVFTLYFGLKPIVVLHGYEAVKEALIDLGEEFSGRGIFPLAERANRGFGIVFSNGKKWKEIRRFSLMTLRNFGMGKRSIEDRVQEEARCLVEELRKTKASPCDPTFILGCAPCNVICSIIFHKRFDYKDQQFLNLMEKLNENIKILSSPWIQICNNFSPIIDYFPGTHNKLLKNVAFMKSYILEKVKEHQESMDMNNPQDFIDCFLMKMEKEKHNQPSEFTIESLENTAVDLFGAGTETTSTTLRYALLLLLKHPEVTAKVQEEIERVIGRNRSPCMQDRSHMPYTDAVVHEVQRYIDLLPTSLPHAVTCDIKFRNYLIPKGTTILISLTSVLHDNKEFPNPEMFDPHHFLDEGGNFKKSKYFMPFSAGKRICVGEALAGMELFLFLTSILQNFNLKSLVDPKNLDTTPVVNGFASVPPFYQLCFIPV

CYP2C19 = CYP2C19 (Homo sapiens, UniProt P33261); experiment: Inhibition of CYP2C19 in human liver microsomes at 10 uM preincubated for 10 mins followed by NADPH cofactor addition and measured after 10 mins by LC-MS/MS analysis; assay type: ADME, Microsome; conditions: time 20 min; in short: as §2
CYP2C19, sequence (P33261 whole entry): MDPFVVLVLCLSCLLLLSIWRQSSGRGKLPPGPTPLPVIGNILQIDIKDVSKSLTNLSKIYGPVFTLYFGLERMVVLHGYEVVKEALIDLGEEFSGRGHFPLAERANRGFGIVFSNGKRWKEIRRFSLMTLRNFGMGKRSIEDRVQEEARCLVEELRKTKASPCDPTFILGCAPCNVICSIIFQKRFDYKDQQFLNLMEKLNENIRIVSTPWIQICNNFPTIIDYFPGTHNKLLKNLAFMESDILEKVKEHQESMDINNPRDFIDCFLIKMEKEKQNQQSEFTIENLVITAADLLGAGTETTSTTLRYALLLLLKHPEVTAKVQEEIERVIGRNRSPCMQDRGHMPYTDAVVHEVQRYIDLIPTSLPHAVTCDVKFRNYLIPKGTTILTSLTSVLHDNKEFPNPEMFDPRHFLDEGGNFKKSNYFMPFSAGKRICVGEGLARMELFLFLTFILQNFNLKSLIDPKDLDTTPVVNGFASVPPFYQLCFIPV

CYP2D6 = CYP2D6 (Homo sapiens, UniProt P10635); experiment: Inhibition of CYP2D6 in human liver microsomes at 10 uM preincubated for 10 mins followed by NADPH cofactor addition and measured after 10 mins by LC-MS/MS analysis; assay type: ADME, Microsome; conditions: time 20 min; in short: as §2
CYP2D6, sequence (P10635 whole entry): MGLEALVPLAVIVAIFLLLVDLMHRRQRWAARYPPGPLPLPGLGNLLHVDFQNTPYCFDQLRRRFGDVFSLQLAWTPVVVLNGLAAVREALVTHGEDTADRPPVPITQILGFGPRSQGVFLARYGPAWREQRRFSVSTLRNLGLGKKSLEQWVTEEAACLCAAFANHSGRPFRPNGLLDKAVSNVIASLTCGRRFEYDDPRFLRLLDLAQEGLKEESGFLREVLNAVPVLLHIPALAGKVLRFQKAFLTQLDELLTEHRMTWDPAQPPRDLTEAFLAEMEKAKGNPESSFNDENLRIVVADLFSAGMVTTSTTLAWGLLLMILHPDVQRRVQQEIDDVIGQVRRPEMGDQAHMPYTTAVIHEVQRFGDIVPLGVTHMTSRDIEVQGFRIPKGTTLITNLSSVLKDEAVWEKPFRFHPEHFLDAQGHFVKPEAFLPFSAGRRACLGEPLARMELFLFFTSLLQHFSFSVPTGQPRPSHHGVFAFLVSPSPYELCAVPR

CYP3A4 = CYP3A4 (Homo sapiens, UniProt P08684); experiment: Inhibition of CYP3A4 in human liver microsomes at 10 uM preincubated for 10 mins followed by NADPH cofactor addition and measured after 10 mins by LC-MS/MS analysis; assay type: ADME, Microsome; conditions: time 20 min; in short: as §2
CYP3A4, sequence (P08684 whole entry): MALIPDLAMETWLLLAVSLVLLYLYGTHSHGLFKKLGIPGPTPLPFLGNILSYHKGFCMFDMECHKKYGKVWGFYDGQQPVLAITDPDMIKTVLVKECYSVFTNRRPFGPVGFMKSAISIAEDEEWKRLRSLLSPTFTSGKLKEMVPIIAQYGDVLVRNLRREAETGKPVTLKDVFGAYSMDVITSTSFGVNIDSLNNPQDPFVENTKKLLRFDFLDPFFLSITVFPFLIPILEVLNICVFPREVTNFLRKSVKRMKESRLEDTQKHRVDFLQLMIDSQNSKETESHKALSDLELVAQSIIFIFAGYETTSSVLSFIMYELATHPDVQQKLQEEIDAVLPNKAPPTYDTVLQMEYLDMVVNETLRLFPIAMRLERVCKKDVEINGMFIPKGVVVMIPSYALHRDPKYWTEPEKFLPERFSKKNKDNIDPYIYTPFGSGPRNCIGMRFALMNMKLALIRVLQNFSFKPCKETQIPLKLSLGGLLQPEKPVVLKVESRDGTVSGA

IC50 [1]: 56 nM
SMILES: Nc1ccc(Sc2ccnc(Nc3ccc(N4CCOCC4)cc3)n2)cc1F

IC50 [1]: 17 nM
half-life [2]: 0.972 h
microsomal CLint [3]: 23.8 µL/min/mg
remaining at 1 h [4]: 48.7%
remaining at 1 h [5]: 94.4%
IC50 (MCF7): 8720 nM
IC50 (BT-474): > 20000 nM
IC50 (MDA-MB-231): 5110 nM
SMILES: Nc1ccc(Sc2ccnc(Nc3ccc(N4CCOCC4)cc3)n2)cc1

IC50 [1]: 35 nM
IC50 (MCF7): 3450 nM
IC50 (BT-474): 9320 nM
IC50 (MDA-MB-231): 8080 nM
SMILES: Nc1ccc(Sc2ccnc(Nc3ccc(N4CCOCC4)cc3)n2)c(F)c1

IC50 [1]: 71 nM
SMILES: CNc1ccc(Sc2ccnc(Nc3ccc(N4CCOCC4)cc3)n2)cc1

IC50 [1]: 39 nM
IC50 (MCF7): 3860 nM
IC50 (BT-474): 16200 nM
IC50 (MDA-MB-231): 4470 nM
SMILES: Nc1ccc(Sc2ccnc(Nc3ccc(C(=O)N4CCOCC4)cc3)n2)cc1

IC50 [1]: 45 nM
IC50 (MCF7): > 20000 nM
IC50 (BT-474): 12900 nM
IC50 (MDA-MB-231): 5150 nM
SMILES: Nc1ccc(Sc2ccnc(Nc3cccc(N4CCOCC4)c3)n2)cc1

IC50 [1]: 198 nM
SMILES: Fc1ccc(Sc2ccnc(Nc3ccc(N4CCOCC4)cc3)n2)cc1

IC50 [1]: 1100 nM
SMILES: Nc1ccc(Sc2ccnc(Nc3ccc(N4CCSCC4)cc3)n2)cc1

IC50 [1]: 153 nM
SMILES: Nc1cccc(Sc2ccnc(Nc3ccc(N4CCOCC4)cc3)n2)c1

IC50 [1]: 139 nM
SMILES: Nc1ccc(Sc2ccnc(Nc3ccc(N4CCNCC4)cc3)n2)cc1

IC50 [1]: 137 nM
SMILES: Nc1ccc(Sc2ccnc(Nc3cccc(CN4CCOCC4)c3)n2)cc1

IC50 [1]: 519 nM
SMILES: Nc1ccc(Sc2ccnc(Nc3ccccc3)n2)cc1

IC50 [1]: 149 nM
SMILES: Clc1ccc(Sc2ccnc(Nc3ccc(N4CCOCC4)cc3)n2)cc1

IC50 [1]: 189 nM
SMILES: Brc1ccc(Sc2ccnc(Nc3ccc(N4CCOCC4)cc3)n2)cc1

IC50 [1]: 57 nM
SMILES: Nc1ccc(Sc2ccnc(Nc3ccc(NC4CCNCC4)cc3)n2)cc1

IC50 [1]: 80 nM
SMILES: Nc1ccc(Sc2ccnc(Nc3ccc(NC4CCNC4)cc3)n2)cc1 (stereo unspecified)

IC50 [1]: 7 nM
half-life [2]: > 2.42 h
microsomal CLint [3]: < 9.6 µL/min/mg
remaining at 1 h [4]: 100%
remaining at 1 h [5]: 104%
IC50 (MCF7): 1440 nM
IC50 (BT-474): 7810 nM
IC50 (MDA-MB-231): 2130 nM
remaining at 0 h [6]: 100%
remaining at 10 min [7]: 105%
remaining at 0.5 h [8]: 114%
remaining at 1 h [9]: 107%
remaining at 2 h [10]: 104%
half-life [11]: > 4.82 h
inhibition at 10 min, 10 µM (CYP1A2): 33.1%
inhibition at 10 min, 10 µM (CYP2C9): 42.9%
inhibition at 10 min, 10 µM (CYP2C19): 48.7%
inhibition at 10 min, 10 µM (CYP2D6): 8%
inhibition at 10 min, 10 µM (CYP3A4): 14.4%
SMILES: Nc1ccc(Sc2ccnc(Nc3ccc(NC4CCOCC4)cc3)n2)cc1

IC50 [1]: 379 nM
SMILES: Nc1ccc(Sc2ccnc(Nc3ccc(CN4CCNCC4)cc3)n2)cc1

IC50 [1]: 64 nM
SMILES: Nc1ccc(Sc2ccnc(Nc3ccc(CN4CCOCC4)cc3)n2)cc1

IC50 [1]: 313 nM
SMILES: CN(C)c1ccc(Sc2ccnc(Nc3ccc(N4CCOCC4)cc3)n2)cc1

IC50 [1]: 6620 nM
SMILES: COC(=O)c1cc(Nc2nccc(Sc3ccc(N)cc3)n2)ccc1NC1CCOCC1

Further lines, the compound ahead of its results:

SMILES: Fc1cccc(Sc2ccnc(Nc3ccc(N4CCOCC4)cc3)n2)c1
IC50 [1]: 79 nM

SMILES: Brc1cccc(Sc2ccnc(Nc3ccc(N4CCOCC4)cc3)n2)c1
IC50 [1]: 2380 nM

SMILES: Brc1ccccc1Sc1ccnc(Nc2ccc(N3CCOCC3)cc2)n1
IC50 [1]: 219 nM

SMILES: Clc1cccc(Sc2ccnc(Nc3ccc(N4CCOCC4)cc3)n2)c1
IC50 [1]: 1430 nM

SMILES: c1cc(Sc2ccc3[nH]ncc3c2)nc(Nc2ccc(N3CCOCC3)cc2)n1
IC50 [1]: 125 nM

SMILES: Clc1ccccc1Sc1ccnc(Nc2ccc(N3CCOCC3)cc2)n1
IC50 [1]: 142 nM

SMILES: c1ccc(CNc2ccnc(Nc3ccc(N4CCOCC4)cc3)n2)cc1
IC50 [1]: 176 nM

SMILES: c1ccc(Oc2ccnc(Nc3ccc(N4CCOCC4)cc3)n2)cc1
IC50 [1]: 81 nM

SMILES: Fc1ccccc1Sc1ccnc(Nc2ccc(N3CCOCC3)cc2)n1
IC50 [1]: 136 nM

SMILES: c1ccc(Sc2ccnc(Nc3ccc(N4CCOCC4)cc3)n2)cc1
IC50 [1]: 31 nM
IC50 (MCF7): > 20000 nM
IC50 (BT-474): > 20000 nM
IC50 (MDA-MB-231): 7570 nM

SMILES: c1ccc2c(Sc3ccnc(Nc4ccc(N5CCOCC5)cc4)n3)cccc2c1
IC50 [1]: 177 nM

SMILES: c1ccc(Nc2ccnc(Nc3ccc(N4CCOCC4)cc3)n2)cc1
IC50 [1]: 65 nM

SMILES: Nc1ccccc1Sc1ccnc(Nc2ccc(N3CCOCC3)cc2)n1
IC50 [1]: 297 nM

SMILES: CNC(=O)c1ccccc1Sc1ccnc(Nc2ccc(N3CCOCC3)cc2)n1
IC50 [1]: 102 nM

SMILES: c1cc(Sc2ccnc(Nc3ccc(N4CCOCC4)cc3)n2)c2cccnc2c1
IC50 [1]: 46 nM
IC50 (MCF7): > 20000 nM
IC50 (BT-474): > 20000 nM
IC50 (MDA-MB-231): 6480 nM
